# M4 PAM – CHRM4 positive allosteric modulation. P08173. CHO-K1 hM4/Gqi5, Fluo-8 calcium fluorescence, ACh EC20; 0% = ACh EC20, 100% = maximal ACh. activation, % at 3 µM. 360,000 compounds, 0.4% hits. AID 624126;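 active = activation above its plate's cutoff, the mean activation of sample wells plus 3 SD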
# CHRM4 agonist – CHRM4 agonism in calcium assay; CHO-K1 hM4/Gqi5, Fluo-8 calcium fluorescence; vehicle 0%, full acetylcholine response 100%; 360,000 compounds, 0.14% hits; activation, % at 3 µM;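 active = activation above the run mean over all test wells plus 3 SD, cut at about 32% in these data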;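 also: peak over basal fluorescence ratio per well then scaled between controls; 0% = DMSO wells and 100% = acetylcholine at EC100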
# M5 antag – antagonists of human muscarinic M5 receptor (CHRM5); P08912; CHO-hM5 cells, Fluo-8 calcium fluorescence, ACh EC80; inhibition, % at 3 µM; 360,000 compounds, 0.59% hits;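 active = inhibition above a per-plate cutoff, the mean of that plate's test compounds plus 3 SD, cut at about 27% in these data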;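 also: 0% = acetylcholine EC80 with DMSO and 100% = DMSO without agonist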
# Target sequence (P08912 whole entry, looked up): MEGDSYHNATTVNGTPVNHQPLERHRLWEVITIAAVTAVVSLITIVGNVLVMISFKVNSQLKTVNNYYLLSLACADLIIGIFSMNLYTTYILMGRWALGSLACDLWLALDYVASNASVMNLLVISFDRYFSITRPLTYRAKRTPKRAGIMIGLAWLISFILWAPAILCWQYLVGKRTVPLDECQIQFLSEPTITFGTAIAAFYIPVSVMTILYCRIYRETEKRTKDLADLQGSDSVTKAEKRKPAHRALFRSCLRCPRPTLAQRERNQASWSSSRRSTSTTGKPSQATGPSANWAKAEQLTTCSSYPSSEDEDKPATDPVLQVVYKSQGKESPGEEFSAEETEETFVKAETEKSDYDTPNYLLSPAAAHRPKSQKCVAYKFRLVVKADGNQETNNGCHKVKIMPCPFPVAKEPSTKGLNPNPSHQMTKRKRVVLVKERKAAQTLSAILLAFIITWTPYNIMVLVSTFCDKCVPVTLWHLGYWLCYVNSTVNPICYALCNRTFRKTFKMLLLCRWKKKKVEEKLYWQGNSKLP
# CHRM5 PAM – potentiates acetylcholine response at human M5 receptor; P08912; CHO-K1 hM5, Fluo-8 calcium, ACh EC20 PAM; 0% = ACh EC20, 100% = ACh EC100; activation, % at 3 µM; 360,000 compounds, 0.3% hits;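 active = activation above the run cutoff, the mean activation of all test compounds plus 3 SD, cut at about 18% in these data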
#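 System: CHO-K1 cell line with stable human muscarinic M5 receptor expression | Also added: EC20 acetylcholine as agonist stimulus | Compound: One concentration, 3 µM final (nominal) | Timing: Fluo-8 loading 80 min at 37 °C plus 30 min room temperature | Measured by: Fluo-8 calcium dye fluorescence, kinetic read | Read-out basis: % activation, ACh-normalized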
# M5 ag – agonists of human muscarinic M5 receptor (CHRM5); 360,000 compounds, 0.19% hits; activation, % at 3 µM; AID 624037; CHO-K1 hM5 cells, Fluo-8 calcium fluorescence; 0% DMSO wells, 100% maximal acetylcholine response; P08912;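 active = activation above the run's mean over test compounds plus 3 SD, cut at about 23% in these data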;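 also: signal is peak over basal fluorescence ratio across the kinetic read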
# CHRM4 antagonist – antagonists of human muscarinic M4 receptor (CHRM4); CHO-hM4 cells, ACh EC80, Fluo-8 calcium fluorescence; inhibition, % at 3 µM; AID 624125; 360,000 compounds, 0.73% hits; P08173;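 active = inhibition above its plate's cutoff, the mean inhibition of sample wells plus 3 SD, cut at about 27% in these data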;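 also: 0% = acetylcholine EC80 with DMSO and 100% = DMSO without agonist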
# Numbers without * were called inactive. An excerpt weighted towards active compounds, which were near 1.8% of everything screened.
SMILES,M4 PAM,CHRM4 agonist,M5 antag,CHRM5 PAM,M5 ag,CHRM4 antagonist
CCC(C(=O)OC(C)C(=O)Nc1ccc(Cl)cn1)c1ccccc1 (stereo unspecified),-0.4,-1.0,-8.7,4.3,-2.7,-2.9
CCn1ccnc1CN1CCC(n2nccc2NC(=O)c2ccccc2OC)CC1,-0.6,7.8,1.7,-0.6,-1.8,-0.6
CCOc1cc(/C=C2\SC(=O)N(CC(=O)Nc3ccccc3F)C2=O)cc([N+](=O)[O-])c1O,11.2,-0.8,-1.3,23.4*,0.3,-2.3
COc1ccc(C(=O)C2CCCN(Cc3nc4ccccc4nc3C)C2)cc1OC (stereo unspecified),-2.1,0.8,-3.4,0.1,-3.8,-8.2
CCOc1ccc(NC(=O)Nc2cccc(C(=O)O)c2)cc1,4.5,6.1,5.2,-0.8,-4.1,8.4
Cc1c(C(=O)N/N=C/c2ccc(N3CCOCC3)cc2)nc2ccccn12,-9.3,0.1,6.3,-2.8,0.7,-0.4
O=C(CCN1C(=O)S/C(=C\c2ccc(F)cc2)C1=O)Nc1ccc(C(=O)O)c(O)c1,17.3*,1.0,-4.0,9.7,0.3,-1.8
COCCN1C(=O)N[C@@H](c2cccc(F)c2)C(C(C)=O)=C1C,11.7,0.6,23.0,-10.5,2.1,12.7
COc1ccc(N2CCN(C(=O)CSc3nnc4n3C(C)(C)Cc3ccccc3-4)CC2)cc1,4.2,-0.1,2.4,-1.6,-1.1,3.8
O=C(Nc1nncs1)C1CCCC1,-1.8,1.4,-9.4,18.5*,5.5,-7.6
COc1cc(C2c3cc4c(cc3C(O)C3COCC23)OCO4)cc(OC)c1OC (stereo unspecified),3.4,0.4,14.3,11.7,6.6,-3.8
Cc1cccc(-n2ncc3c(N4CCCC4)ncnc32)c1,23.2*,5.8,0.9,-4.1,1.0,-3.1
CCCCNC(=S)Nc1ccc(C(F)(F)F)cc1,-9.5,10.5,34.2*,-28.5,0.5,-2.9
O=C(Nc1ccc2ccccc2c1)C(c1ccccc1F)n1c(=O)c(-c2cc3ccccc3[nH]2)nc2ccccc21 (stereo unspecified),9.9,2.1,0.1,1.1,2.7,-2.2
COc1cc(C(=O)Oc2cccc(Nc3ncnc4ccccc34)c2)cc(OC)c1OC,-28.1,16.7,29.4*,-15.5,4.1,31.4*
COc1ccccc1C(C(=O)NC1CCCC1)N(C(=O)c1csnn1)C1CC1 (stereo unspecified),12.9,3.6,0.2,0.2,-0.6,-22.2
Cc1ccc(NCc2ccccc2O)c(C)c1,-2.9,-0.9,2.8,-2.4,-6.8,0.3
CC1(C(=O)Nc2cccc3c2CCCC3)CCN1C(=O)Cc1ccccc1Cl (stereo unspecified),-1.6,4.2,5.2,-8.3,0.2,-12.2
Cc1ccc(-n2nc3ccc(N)cc3n2)cc1C,15.6*,0.6,-14.6,20.5*,12.8,-4.2
FC(F)Sc1ccc(NC(=S)NCC2CCCCC2)cc1,-24.2,6.9,39.8*,-17.1,1.3,12.2
COc1cccc(/C=C2\SC(=S)N(CCCC(=O)N(CCO)c3ccccc3)C2=O)c1,-8.1,10.1,15.0,-5.6,-3.8,4.7
Cc1c(Cl)c([N+](=O)[O-])nn1CCCC(=O)Nc1c(C)n(C)n(-c2ccccc2)c1=O,-41.8,0.5,17.1,-30.9,-19.1,27.1*
CCC1CCCCN1CCCNC(=O)c1ccc2c(c1)N(Cc1ccc(F)cc1)C(=O)c1ccccc1S2=O (stereo unspecified),-13.9,2.2,5.7,-8.7,-10.8,29.4*
Cc1cccc(NC(=O)COC(=O)CCc2c[nH]c3ccccc23)c1C,22.0*,2.3,-8.0,3.2,1.7,-21.0
CCCCCc1ccc(OCCCC[n+]2ccccc2)c(CCCCC)c1,-16.9,-0.8,9.4,-14.7,-10.4,12.6
SMILES,M4 PAM,CHRM4 agonist,M5 antag,CHRM5 PAM,M5 ag,CHRM4 antagonist
CCOC(=O)C1CCCN(C(=S)Nc2ccc(C)cc2C)C1 (stereo unspecified),9.8,1.9,10.3,-6.4,35.6*,4.2
CCCNC(=O)Cn1c(=O)/c(=C\c2ccc(-c3ccc([N+](=O)[O-])cc3)o2)s/c1=C\C(=O)C(C)(C)C,-4.4,31.5,26.8,-7.4,25.3*,17.9
COc1ccc(-c2cc(C(=O)OCC(=O)c3cccc([N+](=O)[O-])c3)c3cc(C)ccc3n2)cc1,23.0*,2.8,13.3,17.1,4.2,-7.9
COCCNc1ncnc2c1ncn2[C@H]1CN(Cc2cc(OC)c(OC)c(OC)c2)C[C@@H](CO)O1,-6.0,0.2,2.7,-7.2,0.7,-1.2
Cc1ccn2cc(CNS(=O)(=O)c3ccc4ccccc4c3)nc2c1,-16.9,-1.9,0.8,0.1,1.0,99.2*
COc1ccccc1N1CCNC(C)C1=O (stereo unspecified),14.4*,0.0,-1.3,7.9,-2.1,-6.2
C=CC[N@@+]12CC[C@]34c5ccccc5N5/C=C6\C7N(/C=C(\C53)[C@@H](C[C@@H]41)/C(=C/CO)C2)c1ccccc1[C@@]71CC[N@@+]2(CC=C)C/C(=C\CO)[C@@H]6C[C@@H]12 (stereo partly specified),7.6,-1.0,-6.4,6.3,-0.8,5.3
COc1ccc2c(c1)OC[C@H]1[C@H]2N2C(=O)c3ccccc3NC(=O)[C@@]2(C)[C@H]1c1ccccc1,-11.0,2.5,12.2,-20.2,-6.2,56.4*
C[C@H](NC(=O)[C@@H]1Cc2ccccc2CN1)C(=O)Nc1ccc2c(c1)OCCO2,4.7,0.7,-20.9,20.4*,-3.5,-11.4
Cc1ccccc1NC(=O)CC1SC(=NC2CCCCC2)NC1=O (stereo unspecified),3.5,1.0,-5.0,-2.4,-2.7,-0.9
COCCN(C(=O)Cc1coc2cc(C)c(C)cc12)c1c(N)n(Cc2ccccc2)c(=O)[nH]c1=O,3.4,1.6,100.4*,-32.2,-9.5,-2.4
CCc1nn(CC(=O)NCCN2CCN(C)CC2)c(=O)c2cc3c(OC)cccc3n12,2.2,-1.0,-9.6,5.4,-5.4,-1.6
Cc1cc(N2CCC(C)CC2)c(F)cc1[N+](=O)[O-],0.7,0.5,-10.9,3.8,2.6,-3.4
CCNC(=O)CCSc1nnc(-c2ccncc2)o1,24.1*,0.0,13.0,5.6,-1.4,3.1
Cc1nc2cc(NC(=O)CCS(=O)(=O)c3ccccc3)ccc2s1,15.6,6.5,-3.9,2.9,5.2,1.7
COc1cc(C(=O)NCc2cccnc2)ccc1OCC(=O)Nc1cccc(C(F)(F)F)c1,-8.0,20.2,16.4,-24.1,6.7,-2.4
O=C(O)CCC(=O)Nc1ccc(SSc2ccc(NC(=O)CCC(=O)O)cc2)cc1,2.2,1.6,-4.5,-0.7,-2.6,0.1
CCOC(=O)c1cc(C#N)c(N2CCN(c3ccc(OC)cc3)CC2)[nH]c1=O,15.7,2.6,6.0,25.9*,10.8,-5.0
Cc1cc(C)nc(-n2nc(C)c(Sc3ccc(F)cc3)c2N)n1,22.6*,1.6,0.6,6.7,3.0,2.9

# Bioassay records: PubChem BioAssay, The Scripps Research Institute Molecular Screening Center
